Measured values taken from paper PMC3076219 (European journal of immunology, 2009).
Several values for one entry are separate records, joined by “and”; a condition that tells them apart may be missing. Equal values may be shown once.

Key:
CXCR1 [1] = experiment: CXCR1 surface expression on neutrophils, flow cytometry; type: cell-based, human
In short: (§1)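 Human blood neutrophils were isolated by dextran sedimentation and Ficoll (>95% CD16+) and held at 5×10^6/mL in RPMI 1640 with 1% FBS. They were treated 3h with a dose series (test peptide 1–10 µM; chemokines 1, 5, 10, 50 nM) or with 5 µM for 0.5–3h. Cells were blocked in 10% human serum and stained with anti-CXCR1-APC/anti-CXCR2-FITC or anti-P2X7-FITC, plus anti-CD16. Read-out was flow cytometry GMFI.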

P2X7 [2] = conditions: LL-37; ref [14]; cited from earlier work
monocytes [3] = experiment: Migration of monocytes, 24-well Transwell; type: cell-based, human; conditions: LL-37 5 µM, CXCL1 50 nM, WKYMVm 5 µM, ATP 50 µM, BzATP 50 µM; 90 min, 37°C; Fig. 7F
In short: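 CFSE-labelled monocytes or THP-1 cells (5 µM, 5 min RT) at 2×10^6/mL in phenol-red-free RPMI 1640 with 1% FBS went in the Transwell upper chamber (3-µm pores). Stimuli in the lower chamber included CXCL1 50 nM, WKYMVm 5 µM and ATP/BzATP 50 µM. Cells were used with or without 20 min preincubation with 10 µM CXCR2 antagonist. Incubation at 37 °C lasted 90 min for monocytes and 2 h for THP-1. Lower-well cells were read at 495 nm against a standard curve, in quadruplicate.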

CXCR1 [4] = experiment: Calcium mobilization in HEK293/CXCR1 cells; type: cell-based, human; conditions: Indo-1; Fig. 7A-B
In short: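 CXCR1-transfected HEK293 cells were loaded with 5 µM Indo-1-AM in 5 µM pluronic F-127/PBS for 30 min at RT. They were washed in cold PBS, spun at 200 × g for 10 min at 4 °C and suspended in PBS with calcium and magnesium. Stimulation followed baseline recording. Flow cytometric [Ca2+]i was read as the 405:485 nm emission ratio with 351 nm excitation. Three independent experiments.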

FPR2 = FPR2 surface expression on neutrophils; type: cell-based, human; conditions: LL-37; data not shown
CXCR1 [5] = experiment: Confocal analysis of CXCR1 internalization in neutrophils; type: cell-based, human; conditions: LL-37 5 µM or CXCL8 50 nM, 1 h, 37°C; Fig. 8
In short: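 Neutrophils came from citrated donor blood by dextran sedimentation and Ficoll gradient. […] Cells were fixed in 2% paraformaldehyde, permeabilised with saponin and blocked with human serum. Anti-CXCR1 or anti-CXCR2 mAb (4°C), then Alexa 488 anti-mouse IgG, DAPI mount, confocal imaging; three independent experiments.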

immature dendritic cells = conditions: differentiated from monocytes; ref [9]; cited from earlier work
monocytes [6] = experiment: Calcium mobilization in monocytes; type: cell-based, human
In short: (§2)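 Peripheral blood monocytes (kit-isolated from PBMC, CD14-checked) or THP-1 cells at 10^7/mL were loaded with 5 µM Indo-1-AM for 7 min at 37 °C, then held 10 min at RT and washed in cold PBS. Cells were run at 2×10^6/mL in KRP (PBS, 1.5 mM CaCl2, 1.5 mM MgSO4). After baseline they got a first stimulus, then a second. Flow cytometry used 351 nm excitation and the 405:485 nm ratio, gating live cells. Three independent experiments.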

neutrophils [7] = experiment: Calcium mobilization of neutrophils; type: cell-based, human
monocytes [8] = conditions: cited from earlier work
neutrophils [9] = experiment: Cross-desensitization of calcium mobilization of neutrophils; type: cell-based, human
CXCR2 [10] = experiment: Calcium mobilization in HEK293/CXCR2 cells; type: cell-based, human; conditions: Indo-1; Fig. 7A-B
In short: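 They were washed in cold PBS, pelleted at 200 × g for 10 min at 4 °C, and resuspended in PBS with Ca/Mg. […] [Ca2+]i was read as the 405:485 nm ratio by flow cytometry, gating on living cells.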

THP-1 cells = experiment: Calcium mobilization in THP-1 cells; type: cell-based; conditions: Fig. 7C
In short: as §2

neutrophils [11] = conditions: LL-37; ref [15]; cited from earlier work
neutrophils [12] = experiment: Toxicity to neutrophils; type: cell-based, human
CXCR2 [13] = experiment: Total CXCR2 protein in neutrophils, western blot; type: cell-based, human; conditions: LL-37 treated neutrophils, Supporting Information Fig. 6B
P2X7 [14] = experiment: P2X7 surface expression on neutrophils, flow cytometry; type: cell-based, human; conditions: LL-37 treated neutrophils, 3h; Fig. 2D
In short: as §1

macrophages = conditions: including chemokines and their receptors; ref [6]; cited from earlier work
neutrophils [15] = conditions: ref [15], cited from earlier work
neutrophils [16] = conditions: cited from earlier work
CXCR2 [17] = experiment: CXCR2 surface expression on monocytes; type: cell-based, human; conditions: Supporting information Fig. 2
neutrophils [18] = experiment: Neutrophil migration, 24-well Transwell; type: cell-based, human; conditions: 1 h, 37°C, Fig. 6H
In short: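 CFSE-labelled human neutrophils (5 µM, 5 min RT) at 5×10^6/mL in phenol-red-free RPMI 1640 with 1% FBS went in the Transwell upper chamber (3-µm pores). The lower chamber held test peptide (1 or 5 µM) or medium. Some cells were first preincubated 20 min with 10 µM CXCR2 antagonist. After 1 h at 37 °C, migrated cells were read at 495 nm against a standard curve. Quadruplicate; unpaired t-test.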

LL-37: ~4.5 kD active α-helical peptide, C-terminal domain of human cathelicidin hCAP18
CXCR1 surface expression, time course (CXCR1 [1]; LL-37 5 µM, 0.5-3h, Fig. 1C): not affected by LL-37 treatment
CXCR1 down-regulation at 10 µM (CXCR1 [1]; LL-37 10 µM, 3h): does not down-regulate CXCR1
IL-1β processing and release from monocytes (P2X7 [2]): induce IL-1β processing and release from monocytes
stimulation of migration of monocytes (monocytes [3]): able to stimulate migration in monocytes
calcium mobilization in CXCR1 transfected HEK293 cells (CXCR1 [4]): only CXCL8 gave a response
FPR2 surface expression, time course (FPR2): remained unchanged
CXCR1 translocation (internalization) (CXCR1 [5]): translocation of CXCR2 but not CXCR1 to the cytoplasmic granules
migration of immature dendritic cells (immature dendritic cells): but not immature dendritic cells
return of Ca2+ response to baseline, monocytes (monocytes [6]; LL-37, Fig. 7D): returns to baseline for THP-1 cells, but not for neutrophils and monocytes
cross-block of ATP stimulated calcium mobilization in monocytes (monocytes [6]; LL-37 first, then ATP, Fig. 7D): neither ATP nor WKYMVm cross-block LL-37 stimulated calcium mobilization and vice versa
cross-block of WKYMVm stimulated calcium mobilization in monocytes (monocytes [6]; LL-37 first, then WKYMVm, Fig. 7D): neither ATP nor WKYMVm cross-block LL-37 stimulated calcium mobilization and vice versa
calcium mobilization in monocytes (monocytes [6]; LL-37 stimulated): stimulates calcium mobilization
[Ca2+]i pattern, dose response (neutrophils [7]; LL-37 1 µM, 2.5 µM, 5 µM, 10 µM, Indo-1, Fig. 3A): a rapid rise followed by a slightly declining plateau region
[Ca2+]i duration (neutrophils [7]; LL-37, 600s recording time, Fig. 3A): sustained calcium mobilization over the 600s recording time
return of Ca2+ response to baseline, neutrophils (neutrophils [7]; LL-37, Fig 3A): returns to baseline for THP-1 cells, but not for neutrophils and monocytes
calcium flux response in the absence of extracellular Ca2+ (neutrophils [7]; PBS without calcium and magnesium, LL-37 5 µM, WKYMVm 5 µM, ATP 5 µM, Fig. 3C): only the WKYMVm peptide is capable of generating a calcium flux response
migration of human peripheral monocytes (monocytes [8]; ref [3], [9], [10]): migration of human peripheral monocytes
in vitro migration of human peripheral blood monocytes (monocytes [8]; ref [9]): induces in vitro migration of human peripheral blood monocytes
cross-desensitization of ATP response by LL-37 (neutrophils [9]; LL-37 first, then ATP, Supporting information Fig. 3A-B): unable to block calcium mobilization stimulated by LL-37 in neutrophils, and vice versa
cross-desensitization of response to fMLF by LL-37, CXCL7, CXCL1 (neutrophils [9]; data not shown): do not cross-sensitize fMLF stimulation
calcium mobilization in CXCR2 transfected HEK293 cells (CXCR2 [10]): weak but similar patterns of calcium mobilization
calcium signal in THP-1 cells (THP-1 cells): robust calcium signal
return of Ca2+ response to baseline, THP-1 (THP-1 cells; LL-37): returns to baseline for THP-1 cells
block of ATP induced calcium mobilization by LL-37 (THP-1 cells; THP-1): able to partially block
ATP release (neutrophils [11]): induces ATP release from neutrophils
cell membrane permeability (neutrophils [12]; > 10 µM LL-37, 125I-CXCL8 enters cells non-specifically): can cause cell membrane permeability
concentration with toxic activity on neutrophils (neutrophils [12]; in 125I-CXCL8 binding study): > 10 µM and 10 µM
total CXCR2 protein level (CXCR2 [13]): no changes in total amounts
P2X7 surface expression (P2X7 [14]): up-regulate the expression of P2X7
number of genes with stimulated expression by macrophages (macrophages): over 40 genes
cytotoxicity (neutrophils [15]; LL-37 10 µM): general cytotoxicity is observed at this dosage
toxic effect on freshly isolated neutrophils (neutrophils [15]; annexin V negative): no toxic effect
migration of neutrophils (neutrophils [16]; ref [3], [9], [10]): migration of human peripheral monocytes, neutrophils
neutrophil migration (literature) (neutrophils [16]; ref [9]): induces neutrophil migration
CXCR2 down-regulation on monocytes (CXCR2 [17]): down-regulate CXCR2
neutrophil migration at 1 µM (neutrophils [18]; LL-37 1 µM): not at 1 µM
neutrophil migration at 5 µM (neutrophils [18]; LL-37 5 µM, over background, p<0.05): induced neutrophil migration (over background)
